The text below walks through data of ChEMBL document CHEMBL4177600, “Identification of novel PI3K inhibitors through a scaffold hopping strategy” (Bioorg Med Chem Lett, 2017).

The nature of data set [1]: Permeability of the compound at 300 uL after 5 hrs by PAMPA. The format is ADME. The following applies: read-out: permeability. The method in brief: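 Pre-coated PAMPA plates with a tri-layer phospholipid membrane. Donor held compound in PBS at the highest concentration soluble in PBS; acceptor was PBS. Incubated 5 h at room temperature, with propranolol and sorafenib (10 µM) as high and low permeability controls. Donor and acceptor concentrations measured by LC-MS/MS; Pe (10^-6 cm/s) calculated from acceptor/equilibrium concentrations, 0.3 cm² area and well volumes.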
For orientation: In PAMPA a lipid-coated filter parts donor from acceptor wells.

Data set [2] is described as follows: Inhibition of PI3K in serum-stimulated human U2OS cells assessed as decrease in AKT1 phosphorylation at S473 by C-ELISA. The format is cell-based. The gist of the method: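 U2OS osteosarcoma cells grown in 0.1% FBS, then serum-stimulated; endogenous phospho-Akt1 (Ser473) quantified by cell ELISA with chemiluminescent substrate. EC50 from sigmoid dose-response fit; two independent experiments in duplicate.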

A further data set deals with CYP2D6 (Homo sapiens, UniProt P10635). The data set is described as follows: Inhibition of CYP2D6 (unknown origin) at 10 uM relative to control. The data set is classed as ADME. The method in brief:
(§1)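 CYP1A2, 2C9, 2C19, 2D6 and 3A4 inhibition measured at 10 µM test compound in duplicate; percent inhibition reported.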

The target in data set [3] is Dual specificity tyrosine-phosphorylation-regulated kinase 1A (Homo sapiens) (UniProt Q13627). The experiment in a line: Inhibition of DYRK1A (unknown origin) at 1 uM relative to control. The gist of the method:
(§2)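 Kinase panel of 24 enzymes, each tested at 1 µM; percent inhibition reported as the average of two independent data points.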

The next data set has as its target PI3K p110 beta/p85 alpha (Homo sapiens, UniProt P42338). The experiment in a line: Inhibition of p110beta/85alpha (unknown origin) using PIP2 as substrate by HTRF assay. The data set is classed as protein-complex assay. Conditions: read-out: Ki(app). (In general: In TR-FRET formats the signal depends on donor and acceptor labels being close together.)
Data set [4] deals with Casein kinase I isoform alpha (Homo sapiens) (UniProt P48729). The experiment in a line: Inhibition of recombinant human N-terminal GST/HIS6-tagged CK1alpha (M1 to F365 residues) expressed in Sf9 insect cells at 1 uM using casein as substrate by fliter binding assay relative to control. The gist of the method:
as §2

Data set [5] concerns the target T1, Serine/threonine-protein kinase Sgk1 (Homo sapiens) (UniProt O00141).
T1 sequence (whole entry): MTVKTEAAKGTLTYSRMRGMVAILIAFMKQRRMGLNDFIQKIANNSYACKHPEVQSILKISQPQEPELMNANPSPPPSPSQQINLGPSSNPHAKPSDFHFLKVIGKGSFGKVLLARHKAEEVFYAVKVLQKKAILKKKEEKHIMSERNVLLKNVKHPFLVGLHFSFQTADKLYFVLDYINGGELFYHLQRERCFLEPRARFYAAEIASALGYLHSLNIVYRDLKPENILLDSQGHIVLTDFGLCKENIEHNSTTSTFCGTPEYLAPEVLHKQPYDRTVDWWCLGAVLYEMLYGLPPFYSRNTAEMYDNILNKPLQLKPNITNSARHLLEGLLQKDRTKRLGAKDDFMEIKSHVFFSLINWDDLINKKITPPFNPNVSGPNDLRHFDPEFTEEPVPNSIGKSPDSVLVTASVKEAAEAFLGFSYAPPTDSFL
The experiment in a line: Inhibition of recombinant human N-terminal GST-tagged SGK1 (M1 to L431 residues) expressed in baculovirus infected Sf9 cells at 1 uM using GSK3-derived peptide as substrate by filter binding method relative to control. The method in brief: as §2

Data set [6] concerns the target Hepatocyte growth factor receptor (Homo sapiens) (UniProt P08581). The data set is described as follows: Inhibition of recombinant human N-terminal GST/His6-tagged MET (K956 to S1390 residues) expressed in Sf9 insect cells at 1 uM using TRK-C-derived peptide as substrate by filter binding method relative to control. The method in brief:
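Single-point screen at 1 µM in a 24-kinase panel run externally; each value is the average of two independent data points. The detailed assay conditions are given only on the provider's site.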

The target of data set [7] is Serine/threonine-protein kinase Chk2 (Homo sapiens) (UniProt O96017). The data set is described as follows: Inhibition of CHK2 (unknown origin) at 1 uM relative to control. The method in brief:
as §2

For data set [8], the target named is Tyrosine-protein kinase JAK2 (Homo sapiens) (UniProt O60674). The experiment in a line: Inhibition of recombinant human N-terminal GST/His6-tagged JAK2 (P717 to G1132 residues) expressed in Sf9 insect cells at 1 uM using TRK-C-derived peptide as substrate by filter binding method relative to control. The method in brief:
as §2

Data set [9] concerns the target Phosphatidylinositol 4,5-bisphosphate 3-kinase catalytic subunit gamma isoform (Homo sapiens, UniProt P48736). The experiment in a line: Inhibition of recombinant full-length human N-terminal His6-tagged p110gamma expressed in baculovirus infected Sf21 insect cells using PIP2 as substrate by HTRF assay. Conditions: read-out: Ki(app).
Another data set concerns the target CYP2C9 (Homo sapiens, UniProt P11712). The experiment in a line: Inhibition of CYP2C9 (unknown origin) at 10 uM relative to control. The format is ADME. The gist of the method:
as §1

In data set [10] the target is Proto-oncogene tyrosine-protein kinase Src (Homo sapiens) (UniProt P12931). The experiment in a line: Inhibition of human SRC at 1 uM using poly(Glu,Tyr)4:1 as substrate by filter binding method relative to control. The gist of the method:
as §2

The nature of data set [11]: Stability in mouse liver microsomes assessed as parent compound remaining at 0.5 uM after 30 mins by LC-MS/MS analysis. The data set is classed as ADME, microsome. Conditions: read-out: Stability. The gist of the method:
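Single time-point stability assay: 0.5 µM compound, 0.5 mg/ml human or mouse liver microsomes in 0.1 M potassium phosphate pH 7.4, with NADPH-regenerating system, 30 min at 37 °C with shaking. Reaction quenched with acetonitrile/0.1% formic acid and centrifuged; supernatant analysed by LC-MS/MS. Reported as percent remaining; duplicates.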
(Liver microsomes are a subcellular fraction often used to study metabolism.)

Data set [12] deals with PI3-kinase p110-alpha/p85-alpha (Homo sapiens, UniProt P42336). The data set is described as follows: Inhibition of full-length human P110alpha (1 to 1068 residues)/N-terminal GST-fused p85alpha (1 to 724 residues) expressed in baculovirus expression system by ADP Hunter assay. Conditions: read-out: Ki(app).
Data set [13] deals with Insulin receptor (Homo sapiens) (UniProt P06213). The experiment in a line: Inhibition of recombinant human N-terminal GST-tagged INSR (G989 to S1382 residues) expressed in baculovirus infected Sf9 cells at 1 uM using Poly(Ala,Glu,Lys,Tyr)6:2:5:1 as substrate by filter binding method relative to control. The method in brief:
as §2

For data set [14], the system named is Serine/threonine-protein kinase B-raf (Homo sapiens), P15056 [V600E]. The experiment in a line: Inhibition of recombinant human N-terminal GST/HIS6-tagged BRAF V600E mutant (Q417 to H766 residues) expressed in Sf9 insect cells at 1 uM using MEK1-KM as substrate by fliter binding assay relative to control. The method in brief:
as §2

Data set [15] has as its target Epidermal growth factor receptor (Homo sapiens) (UniProt P00533). The data set is described as follows: Inhibition of recombinant human N-terminal GST/His6-tagged EGFR (H672 to A1210 residues) expressed in Sf9 insect cells at 1 uM using TRK-C-derived peptide as substrate by filter binding method relative to control. The gist of the method: as §2
Data set [16] deals with Ribosomal protein S6 kinase alpha-1 (Homo sapiens) (UniProt Q15418). The experiment in a line: Inhibition of RPS6KA1 (unknown origin) at 1 uM relative to control. The gist of the method:
as §2

Each structure is given as a SMILES string. A value given as a limit tells only on which side of the number the result lay.

Sequence of Ribosomal protein S6 kinase alpha-1 (Homo sapiens) (Q15418 whole entry): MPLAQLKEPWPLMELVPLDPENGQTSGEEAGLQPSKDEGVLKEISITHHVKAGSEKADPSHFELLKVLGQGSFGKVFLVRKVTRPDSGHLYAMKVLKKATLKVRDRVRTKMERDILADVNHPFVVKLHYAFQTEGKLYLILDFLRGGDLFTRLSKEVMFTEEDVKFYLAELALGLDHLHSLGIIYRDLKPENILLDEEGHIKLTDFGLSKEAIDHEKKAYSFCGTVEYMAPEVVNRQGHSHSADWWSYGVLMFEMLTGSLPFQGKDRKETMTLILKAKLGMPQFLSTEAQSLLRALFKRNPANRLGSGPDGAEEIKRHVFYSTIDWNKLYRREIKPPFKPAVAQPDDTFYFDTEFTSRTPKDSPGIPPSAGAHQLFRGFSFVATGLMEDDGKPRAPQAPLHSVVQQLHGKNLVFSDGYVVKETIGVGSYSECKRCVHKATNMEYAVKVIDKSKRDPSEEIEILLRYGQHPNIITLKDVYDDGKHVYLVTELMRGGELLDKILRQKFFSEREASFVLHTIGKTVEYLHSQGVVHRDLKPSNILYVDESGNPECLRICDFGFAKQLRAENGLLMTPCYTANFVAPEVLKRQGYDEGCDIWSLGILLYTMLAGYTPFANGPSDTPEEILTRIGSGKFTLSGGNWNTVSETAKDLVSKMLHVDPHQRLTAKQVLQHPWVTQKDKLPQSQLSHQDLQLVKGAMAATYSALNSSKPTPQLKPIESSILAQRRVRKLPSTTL
Sequence of Serine/threonine-protein kinase Chk2 (Homo sapiens) (O96017 whole entry): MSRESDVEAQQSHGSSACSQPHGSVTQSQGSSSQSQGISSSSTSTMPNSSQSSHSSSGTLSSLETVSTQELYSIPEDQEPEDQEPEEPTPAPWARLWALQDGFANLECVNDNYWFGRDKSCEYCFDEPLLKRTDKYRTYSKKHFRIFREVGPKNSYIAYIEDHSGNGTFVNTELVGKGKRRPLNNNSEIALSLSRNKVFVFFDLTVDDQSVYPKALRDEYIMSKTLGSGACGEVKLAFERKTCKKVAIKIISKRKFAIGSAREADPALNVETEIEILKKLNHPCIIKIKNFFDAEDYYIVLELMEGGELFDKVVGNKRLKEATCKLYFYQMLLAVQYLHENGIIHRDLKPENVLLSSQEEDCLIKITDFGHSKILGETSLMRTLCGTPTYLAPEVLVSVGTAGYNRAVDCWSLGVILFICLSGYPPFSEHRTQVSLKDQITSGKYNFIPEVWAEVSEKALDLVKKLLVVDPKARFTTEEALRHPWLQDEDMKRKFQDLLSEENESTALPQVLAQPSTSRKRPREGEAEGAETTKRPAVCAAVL
Sequence of CYP2D6 (P10635 whole entry): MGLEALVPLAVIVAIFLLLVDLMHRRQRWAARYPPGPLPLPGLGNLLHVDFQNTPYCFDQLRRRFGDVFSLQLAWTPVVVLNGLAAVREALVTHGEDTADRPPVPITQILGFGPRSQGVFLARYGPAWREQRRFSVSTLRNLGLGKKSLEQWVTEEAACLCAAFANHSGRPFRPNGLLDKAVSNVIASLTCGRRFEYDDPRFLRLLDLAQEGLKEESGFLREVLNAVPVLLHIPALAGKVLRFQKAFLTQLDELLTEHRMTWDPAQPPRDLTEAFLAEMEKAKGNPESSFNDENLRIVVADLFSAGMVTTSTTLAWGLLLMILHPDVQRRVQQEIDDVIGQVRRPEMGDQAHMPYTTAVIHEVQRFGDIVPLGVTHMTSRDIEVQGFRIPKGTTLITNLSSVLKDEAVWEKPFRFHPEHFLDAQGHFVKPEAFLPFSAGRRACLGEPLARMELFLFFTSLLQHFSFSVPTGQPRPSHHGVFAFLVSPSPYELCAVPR
Sequence of Hepatocyte growth factor receptor (Homo sapiens) (P08581 whole entry, the tested form may be a part): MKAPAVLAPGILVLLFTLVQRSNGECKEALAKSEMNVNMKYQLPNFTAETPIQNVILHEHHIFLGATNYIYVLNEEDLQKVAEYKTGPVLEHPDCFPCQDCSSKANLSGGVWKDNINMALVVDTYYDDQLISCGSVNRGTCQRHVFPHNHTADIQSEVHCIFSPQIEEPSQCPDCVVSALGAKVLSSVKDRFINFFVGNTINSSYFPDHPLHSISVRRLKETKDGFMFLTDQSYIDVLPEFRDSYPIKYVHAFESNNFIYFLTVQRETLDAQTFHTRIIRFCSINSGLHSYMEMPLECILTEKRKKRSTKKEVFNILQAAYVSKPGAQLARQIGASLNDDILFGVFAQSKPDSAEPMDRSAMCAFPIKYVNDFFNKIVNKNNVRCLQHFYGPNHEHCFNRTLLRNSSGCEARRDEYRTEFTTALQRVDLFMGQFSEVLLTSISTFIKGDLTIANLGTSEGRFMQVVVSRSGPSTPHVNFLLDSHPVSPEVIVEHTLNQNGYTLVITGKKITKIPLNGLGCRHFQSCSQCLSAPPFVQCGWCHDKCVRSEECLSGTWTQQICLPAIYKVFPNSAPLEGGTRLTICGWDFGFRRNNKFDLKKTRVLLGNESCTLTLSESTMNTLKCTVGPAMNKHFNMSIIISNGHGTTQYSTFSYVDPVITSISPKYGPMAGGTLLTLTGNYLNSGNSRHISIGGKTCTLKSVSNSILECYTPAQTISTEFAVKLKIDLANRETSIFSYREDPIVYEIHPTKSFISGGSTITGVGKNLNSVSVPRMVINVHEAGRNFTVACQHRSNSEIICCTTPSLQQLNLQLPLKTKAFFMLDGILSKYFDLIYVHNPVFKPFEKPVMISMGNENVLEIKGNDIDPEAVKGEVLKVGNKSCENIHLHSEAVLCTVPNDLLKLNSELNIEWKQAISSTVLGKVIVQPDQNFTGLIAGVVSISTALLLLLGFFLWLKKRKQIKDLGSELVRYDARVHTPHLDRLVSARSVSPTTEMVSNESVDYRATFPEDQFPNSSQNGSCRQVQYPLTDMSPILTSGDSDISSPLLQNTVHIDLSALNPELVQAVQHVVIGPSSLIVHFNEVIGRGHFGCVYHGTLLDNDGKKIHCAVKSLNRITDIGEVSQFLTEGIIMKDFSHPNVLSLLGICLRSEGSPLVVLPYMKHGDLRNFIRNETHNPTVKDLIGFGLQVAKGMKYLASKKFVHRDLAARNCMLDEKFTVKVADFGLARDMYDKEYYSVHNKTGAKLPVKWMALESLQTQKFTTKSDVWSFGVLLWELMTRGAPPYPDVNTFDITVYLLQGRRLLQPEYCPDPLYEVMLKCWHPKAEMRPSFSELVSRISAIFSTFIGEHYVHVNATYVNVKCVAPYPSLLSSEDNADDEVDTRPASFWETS
Sequence of PI3K p110 beta/p85 alpha (P27986 whole entry, the tested form may be a part, canonical isoform): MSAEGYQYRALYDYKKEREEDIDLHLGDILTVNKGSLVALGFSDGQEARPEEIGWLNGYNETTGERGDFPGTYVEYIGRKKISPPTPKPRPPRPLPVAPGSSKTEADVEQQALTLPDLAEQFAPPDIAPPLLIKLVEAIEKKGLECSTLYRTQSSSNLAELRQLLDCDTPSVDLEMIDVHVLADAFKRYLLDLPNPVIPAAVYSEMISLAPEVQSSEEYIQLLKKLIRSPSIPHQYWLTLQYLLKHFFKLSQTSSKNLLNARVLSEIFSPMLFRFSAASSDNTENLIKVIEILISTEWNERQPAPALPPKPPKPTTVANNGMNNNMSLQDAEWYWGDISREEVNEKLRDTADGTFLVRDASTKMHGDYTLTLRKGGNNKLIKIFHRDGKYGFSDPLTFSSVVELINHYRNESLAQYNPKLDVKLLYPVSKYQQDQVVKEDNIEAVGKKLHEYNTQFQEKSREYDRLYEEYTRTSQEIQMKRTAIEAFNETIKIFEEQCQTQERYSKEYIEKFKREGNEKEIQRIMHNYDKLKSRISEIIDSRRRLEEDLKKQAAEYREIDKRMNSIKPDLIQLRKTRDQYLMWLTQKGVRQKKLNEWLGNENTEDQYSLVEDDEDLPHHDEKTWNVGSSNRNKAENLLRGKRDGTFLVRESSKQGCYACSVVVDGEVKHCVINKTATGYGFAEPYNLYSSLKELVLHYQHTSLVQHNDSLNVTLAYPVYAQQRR
Sequence of PI3K p110 beta/p85 alpha (P42338 whole entry, the tested form may be a part, canonical isoform): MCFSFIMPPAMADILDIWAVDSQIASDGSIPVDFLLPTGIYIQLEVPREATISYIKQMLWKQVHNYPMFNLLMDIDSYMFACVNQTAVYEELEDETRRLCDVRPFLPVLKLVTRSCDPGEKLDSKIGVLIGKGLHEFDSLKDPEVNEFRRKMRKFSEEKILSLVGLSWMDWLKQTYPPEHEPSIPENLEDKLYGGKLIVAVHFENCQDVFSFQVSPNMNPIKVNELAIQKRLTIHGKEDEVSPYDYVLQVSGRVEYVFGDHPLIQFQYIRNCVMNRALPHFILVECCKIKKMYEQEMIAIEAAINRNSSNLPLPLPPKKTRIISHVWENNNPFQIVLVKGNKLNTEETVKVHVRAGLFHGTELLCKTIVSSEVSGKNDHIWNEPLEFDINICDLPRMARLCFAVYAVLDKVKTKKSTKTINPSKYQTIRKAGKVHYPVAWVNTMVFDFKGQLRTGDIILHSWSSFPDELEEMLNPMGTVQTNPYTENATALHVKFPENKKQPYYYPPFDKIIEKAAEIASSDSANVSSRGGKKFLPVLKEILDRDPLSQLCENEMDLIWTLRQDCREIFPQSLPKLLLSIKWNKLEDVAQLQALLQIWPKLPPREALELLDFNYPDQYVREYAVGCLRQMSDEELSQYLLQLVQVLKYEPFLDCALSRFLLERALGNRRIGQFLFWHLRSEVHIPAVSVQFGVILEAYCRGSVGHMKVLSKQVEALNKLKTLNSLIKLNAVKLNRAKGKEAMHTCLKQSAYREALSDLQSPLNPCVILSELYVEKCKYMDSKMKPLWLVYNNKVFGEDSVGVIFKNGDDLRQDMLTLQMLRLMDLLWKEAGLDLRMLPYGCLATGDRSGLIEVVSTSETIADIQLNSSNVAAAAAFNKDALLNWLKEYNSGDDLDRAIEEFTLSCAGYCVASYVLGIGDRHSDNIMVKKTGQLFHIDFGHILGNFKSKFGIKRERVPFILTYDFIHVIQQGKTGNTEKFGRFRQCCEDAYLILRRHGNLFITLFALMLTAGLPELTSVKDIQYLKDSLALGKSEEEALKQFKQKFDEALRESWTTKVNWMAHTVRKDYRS

A word on the EC50: it is the concentration needed to bring the measured effect to its halfway point. In general, inhibition refers to how much of the control response was suppressed. For `CS(=O)(=O)N1CCN(Cc2cn3nc(-c4cnc(N)nc4)nc(N4CCOCC4)c3n2)CC1`, the Papp at 5 h in data set [1] was 3.54 ×10⁻⁶ cm/s. In addition, the concentration for a half-maximal effect (EC50) in data set [2] turned out to be 52.8 nM. Also, the inhibition at 10 µM on CYP2D6 and on CYP2C9 was less than 25% in each case. The inhibition in [3], in data set [4], in data set [5], in data set [6], in data set [7] and in [8] was less than 25% in each case. Moreover, the inhibition in [10], in data set [13], in data set [14], in [15] and in data set [16] was less than 25% each time. Moreover, the Ki is 388 nM at PI3K p110 beta/p85 alpha, 40.6 nM in data set [9] and 1.52 nM in data set [12]. Besides, the remaining at 0.5 h, 0.5 µM in data set [11] worked out at 100%.
In the case of `CS(=O)(=O)N1CCN(Cc2cc3c(N4CCOCC4)nc(-c4cnc(N)nc4)cn3n2)CC1`, the Papp at 5 h in data set [1] is 0.93 ×10⁻⁶ cm/s. The concentration for a half-maximal effect (EC50) in data set [2] amounted to 30.5 nM. Moreover, the inhibition at 10 µM on CYP2D6 and at CYP2C9 was less than 25% in each case. Also, the inhibition in [3], in data set [4], in [5], in data set [6], in data set [7] and in data set [8] was less than 25% each time. The inhibition in data set [10], in [13], in [14], in [15] and in [16] was less than 25% in each case. The Ki on PI3K p110 beta/p85 alpha turned out to be 49.2 nM; in [9], 49.1 nM; in data set [12], 0.99 nM. The remaining at 0.5 h, 0.5 µM in data set [11] is 100%.
`CS(=O)(=O)N1CCN(Cc2nc3c(N4CCOCC4)nc(-c4cnc(N)nc4)c(Cl)n3n2)CC1`: the Papp at 5 h in [1] came out at 0.69 ×10⁻⁶ cm/s. In addition, the 50% effective concentration (EC50) in data set [2] stood at 68.6 nM. Besides, the inhibition at 10 µM at CYP2D6 and against CYP2C9 was less than 25% each time. Moreover, the inhibition in [3], in data set [4], in data set [5], in data set [6], in data set [7] and in data set [8] was less than 25% throughout. The inhibition in data set [10], in [13], in data set [14], in data set [15] and in [16] was less than 25% in each case. The results for the Ki (on PI3K p110 beta/p85 alpha; in data set [9]; in data set [12]) were 285 nM, 42.4 nM and 5.5 nM, respectively. Moreover, the remaining at 0.5 h, 0.5 µM in [11] was 96%.
On to `CS(=O)(=O)N1CCN(Cc2nc3c(N4CCOCC4)nc(-c4cnc(N)nc4)cn3n2)CC1`, for which the Papp at 5 h in [1] amounted to 1.92 ×10⁻⁶ cm/s. For the same compound, in data set [2], the EC50 came to 87.2 nM. In addition, the inhibition at 10 µM against CYP2D6 and at CYP2C9 was less than 25% in each case. For the same compound, the inhibition in data set [3], in data set [4], in [5], in data set [6], in data set [7] and in data set [8] was less than 25% each time. Also, the inhibition in data set [10], in [13], in [14], in data set [15] and in data set [16] was less than 25% throughout. Moreover, the remaining at 0.5 h, 0.5 µM in data set [11] is 100%. Besides, the Ki in data set [12] is 1 nM.
